Assay results taken from ChEMBL document CHEMBL4428106, “Synthesis, biological evaluation and molecular docking study of N-arylbenzo[d]oxazol-2-amines as potential α-glucosidase inhibitors” (Bioorg Med Chem, 2016).

What was measured:
[1] = Inhibition of baker's yeast alpha-glucosidase using p-nitrophenyl-alpha D-glucopyranoside as substrate preincubated for 15 mins followed by substrate addition measured after 30 mins by spectrophotometric analysis; design: species or system Saccharomyces cerevisiae
How it was run: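 Enzyme 0.1 U/mL preincubated with test compounds at various concentrations (DMSO, final 5% v/v) in 0.1 M phosphate buffer pH 6.8, 37 C, 15 min; 1.25 mM p-nitrophenyl α-D-glucopyranoside then added, 30 min at 37 C; absorbance read at 405 nm. DMSO-only control; triplicates. % inhibition = (1-∆Asample/∆Acontrol)*100; IC50 = concentration giving 50% inhibition.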

[2] = Non-competitive inhibition of baker's yeast alpha-glucosidase using p-nitrophenyl-alpha D-glucopyranoside as substrate preincubated for 15 mins followed by substrate addition measured after 30 mins by Lineweaver-Burk plot analysis; design: species or system Saccharomyces cerevisiae
How it was run: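 Kinetics: inhibitor at 0, 10, 20, 30, 40 and 50 μM against p-nitrophenyl α-D-glucopyranoside at 0.25, 0.5, 1 and 2 mM. Inhibition type assigned from Lineweaver-Burk plots (changes in Vmax and Km); Ki estimated from replot of slope versus inhibitor concentration.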

[3] = system: Saccharomyces cerevisiae; assay: Potency index, ratio of acarbose IC50 to compound IC50 for baker's yeast alpha-glucosidase

SMILES | IC50 [1] [µM] | Ki [2] [µM] | Ratio IC50 [3]
Cc1ccccc1Nc1nc2ccccc2o1 | > 200 |  | 
COc1ccc(Nc2nc3ccccc3o2)cc1 | > 200 |  | 
CCOc1ccc(Nc2nc3ccccc3o2)cc1 | > 200 |  | 
c1ccc(Nc2nc3ccccc3o2)cc1 | > 200 |  | 
Cc1cccc(Nc2nc3ccccc3o2)c1 | > 200 |  | 
Cc1ccc(Nc2nc3ccccc3o2)cc1 | > 200 |  | 
Cc1ccc(Nc2nc3ccccc3o2)c(C)c1 | > 200 |  | 

Compounds with a lower IC50 [1], results first:

IC50 [1] [µM] | Ki [2] [µM] | Ratio IC50 [3] | SMILES
120 |  |  | FC(F)(F)c1cccc(Nc2nc3ccccc3o2)c1
80.4 |  |  | Clc1ccc(Nc2nc3ccccc3o2)cc1
68.4 |  |  | Fc1ccc(Nc2nc3ccccc3o2)cc1
65 |  |  | CCOc1ccccc1Nc1nc2ccccc2o1
44.4 |  |  | Clc1ccc(Nc2nc3ccccc3o2)c(Cl)c1
32.5 | 31.3 | 25 | c1ccc(Oc2ccc(Nc3nc4ccccc4o3)cc2)cc1
